Legend:
[1] = test system: NCI-H2228; assay: Cytotoxicity against human NCI-H2228 cells after 72 hrs by MTT assay; details: NCI-H2228, 72 h
[2] = test system: NCI-H292; assay: Cytotoxicity against human NCI-H292 cells after 72 hrs by MTT assay; details: NCI-H292, 72 h
[3] = test system: BT-474; assay: Cytotoxicity against human BT474 cells after 72 hrs by MTT assay; details: BT-474, 72 h
[4] = test system: SW480; assay: Cytotoxicity against human SW480 cells after 72 hrs by MTT assay; details: SW480, 72 h
[5] = test system: MV4-11; assay: Antitumor activity against human MV4-11 cells xenografted in NOD-SCID mouse assessed as tumor growth inhibition at 40 mg/kg, ip once daily for 21 days measured every 3 days; assay type: functional; details: MV4-11, ip, route intraperitoneal, read-out: GI
In short: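 Female NOD-SCID mice, 6−7 weeks old, received 100 μL of MV4-11 cells (1 × 10⁸/mL in serum-free medium) s.c. in the hind flank. At 300−500 mm³ tumours, mice were randomized (6 per group). Drug was dissolved in 25% (v/v) PEG400 plus 5% DMSO and given ip once daily at 5 mL/kg. Calipers every 3 days; volume = a × b²/2.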

[6] = test system: Mus musculus; assay: Toxicity in NOD-SCID mouse bearing human MV4-11 cells assessed as change in body weight at 20 to 100 mg/kg, ip administered qd for 21 days; assay type: organism-based; parameters: dose 20-100 mg/kg, route intraperitoneal; details: in vivo, 504 h
In short: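 Female NOD-SCID mice (6−7 weeks old) received s.c. hind-flank injections of MV4-11 cells (100 μL of a 1 × 10⁸/mL suspension in serum-free medium). At 300−500 mm³, the mice were randomized into 4 groups of 6. They were dosed ip once daily for 21 days with 20, 40 or 100 mg/kg/d or vehicle (25% PEG400 plus 5% DMSO, 5 mL/kg). Body weight and signs of toxicity were followed throughout.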

[7] = test system: MV4-11; assay: Antitumor activity against human MV4-11 cells xenografted in NOD-SCID mouse assessed as increase in apoptotic cells at 20 mg/kg, ip administered qd for 21 days measured after 2 to 3 days of last dose by TUNEL analysis; assay type: functional, organism-based; parameters: dose 20 mg/kg; details: TDE = time-dependent effect
In short: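 NOD-SCID mice bearing MV4-11 tumours received 20 mg/kg/d ip and were sacrificed at set times after dosing. Tumours were formalin-fixed and paraffin-embedded, and 4−8 μm sections were cut. Proliferation by Ki67 immunostaining, apoptosis by TUNEL staining, tissue by hematoxylin staining; light-microscope imaging.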

[8] = target: T1, Receptor-type tyrosine-protein kinase FLT3 (Homo sapiens, UniProt P36888); assay: Inhibition of human FLT3
T1 sequence (P36888 whole entry): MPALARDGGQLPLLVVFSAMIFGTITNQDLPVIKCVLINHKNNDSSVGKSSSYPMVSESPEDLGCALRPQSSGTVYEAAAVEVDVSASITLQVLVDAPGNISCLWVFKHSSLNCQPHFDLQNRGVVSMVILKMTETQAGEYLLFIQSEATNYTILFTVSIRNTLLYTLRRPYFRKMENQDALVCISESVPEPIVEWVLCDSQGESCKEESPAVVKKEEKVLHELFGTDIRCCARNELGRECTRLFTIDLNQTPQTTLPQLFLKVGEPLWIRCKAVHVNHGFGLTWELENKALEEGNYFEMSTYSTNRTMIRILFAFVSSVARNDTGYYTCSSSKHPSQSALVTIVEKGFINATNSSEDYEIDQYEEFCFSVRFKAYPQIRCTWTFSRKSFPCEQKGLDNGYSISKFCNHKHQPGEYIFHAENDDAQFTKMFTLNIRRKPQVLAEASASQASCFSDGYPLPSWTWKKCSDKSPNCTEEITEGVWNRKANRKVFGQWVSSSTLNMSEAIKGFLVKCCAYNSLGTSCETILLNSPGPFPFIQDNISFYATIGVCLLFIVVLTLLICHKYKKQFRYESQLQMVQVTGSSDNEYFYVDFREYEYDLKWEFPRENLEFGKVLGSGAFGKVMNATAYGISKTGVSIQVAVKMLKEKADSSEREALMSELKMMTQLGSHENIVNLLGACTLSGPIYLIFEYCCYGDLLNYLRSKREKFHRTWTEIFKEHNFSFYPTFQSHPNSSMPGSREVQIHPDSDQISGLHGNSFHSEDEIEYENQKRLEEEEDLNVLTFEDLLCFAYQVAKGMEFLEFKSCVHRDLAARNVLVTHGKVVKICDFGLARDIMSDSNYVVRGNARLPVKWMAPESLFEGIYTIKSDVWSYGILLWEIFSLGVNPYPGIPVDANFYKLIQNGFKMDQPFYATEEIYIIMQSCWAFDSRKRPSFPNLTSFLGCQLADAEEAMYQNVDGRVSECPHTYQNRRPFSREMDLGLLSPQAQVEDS
In short: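 Human FLT3 kinase assayed across a dose−response series at 200 μM ATP.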

[9] = test system: HCT-116; assay: Cytotoxicity against FLT3-independent human HCT116 cells after 72 hrs by MTT assay; assay type: functional, cell-based; details: HCT-116, 72 h
In short: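 Adherent lines at 2−5 × 10³ cells/well were allowed to settle 24 h, then the medium was replaced with serial inhibitor dilutions for 72 h. MTT was added for 2−4 h, followed by dissolution in 100% DMSO. OD read at 570 nm. Viability relative to 0.1% DMSO controls; triplicate. Grown in RPMI 1640 or DMEM with 10% FBS, 5% CO₂, 37 °C.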

[10] = target: Mast/stem cell growth factor receptor Kit (Homo sapiens, UniProt P10721); assay: Inhibition of human c-kit
[11] = target: Platelet-derived growth factor receptor alpha (Homo sapiens, UniProt P16234); assay: Inhibition of human PDGFRalpha
[12] = target: Vascular endothelial growth factor receptor 3 (Homo sapiens, UniProt P35916); assay: Inhibition of human FLT4
[13] = target: Aurora kinase A (Homo sapiens, UniProt O14965); assay: Inhibition of human Aurora A
[14] = target: Insulin-like growth factor 1 receptor (Homo sapiens, UniProt P08069); assay: Inhibition of human IGF-1R
[15] = target: RAF proto-oncogene serine/threonine-protein kinase (Homo sapiens, UniProt P04049); assay: Inhibition of human c-Raf
[16] = test system: K562; assay: Cytotoxicity against human K562 cells after 72 hrs by MTT assay; details: K562, 72 h
[17] = test system: Jurkat; assay: Cytotoxicity against human Jurkat cells after 72 hrs by MTT assay

Chain of Vascular endothelial growth factor receptor 3 (P35916 whole entry): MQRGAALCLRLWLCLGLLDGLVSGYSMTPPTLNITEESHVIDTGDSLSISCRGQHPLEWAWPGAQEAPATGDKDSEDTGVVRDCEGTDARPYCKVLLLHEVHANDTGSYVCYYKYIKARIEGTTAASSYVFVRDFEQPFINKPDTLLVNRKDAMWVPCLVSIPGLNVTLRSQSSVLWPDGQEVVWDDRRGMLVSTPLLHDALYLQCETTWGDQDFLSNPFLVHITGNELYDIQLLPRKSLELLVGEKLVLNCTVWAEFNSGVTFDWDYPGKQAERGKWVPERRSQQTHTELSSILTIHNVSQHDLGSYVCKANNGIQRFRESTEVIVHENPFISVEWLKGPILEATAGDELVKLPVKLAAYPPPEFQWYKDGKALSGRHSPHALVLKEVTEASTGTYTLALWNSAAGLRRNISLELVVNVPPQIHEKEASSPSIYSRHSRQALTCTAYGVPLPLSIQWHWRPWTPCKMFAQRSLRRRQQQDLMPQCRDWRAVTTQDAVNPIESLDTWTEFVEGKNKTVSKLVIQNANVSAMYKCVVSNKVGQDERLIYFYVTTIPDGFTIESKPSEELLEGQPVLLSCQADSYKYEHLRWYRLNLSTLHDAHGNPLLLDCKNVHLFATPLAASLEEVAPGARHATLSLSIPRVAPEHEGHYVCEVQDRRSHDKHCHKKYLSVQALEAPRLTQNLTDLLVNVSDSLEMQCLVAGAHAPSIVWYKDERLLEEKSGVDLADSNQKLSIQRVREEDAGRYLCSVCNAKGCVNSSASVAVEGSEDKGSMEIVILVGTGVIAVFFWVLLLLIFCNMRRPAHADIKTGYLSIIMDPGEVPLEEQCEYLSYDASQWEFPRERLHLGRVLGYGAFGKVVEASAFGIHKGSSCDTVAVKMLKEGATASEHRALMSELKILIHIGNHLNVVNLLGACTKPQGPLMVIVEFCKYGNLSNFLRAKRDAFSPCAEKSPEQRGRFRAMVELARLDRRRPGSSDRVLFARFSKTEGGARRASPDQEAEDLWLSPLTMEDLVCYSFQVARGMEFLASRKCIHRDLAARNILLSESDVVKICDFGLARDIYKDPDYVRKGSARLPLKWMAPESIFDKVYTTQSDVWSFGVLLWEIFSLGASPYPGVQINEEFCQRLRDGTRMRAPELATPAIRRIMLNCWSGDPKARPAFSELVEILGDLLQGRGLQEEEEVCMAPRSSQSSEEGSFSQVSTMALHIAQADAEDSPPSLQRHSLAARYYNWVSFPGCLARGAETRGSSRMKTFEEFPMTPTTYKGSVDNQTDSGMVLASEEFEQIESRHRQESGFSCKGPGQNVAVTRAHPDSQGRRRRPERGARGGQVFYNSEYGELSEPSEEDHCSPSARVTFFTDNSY
Chain of Aurora kinase A (O14965 whole entry): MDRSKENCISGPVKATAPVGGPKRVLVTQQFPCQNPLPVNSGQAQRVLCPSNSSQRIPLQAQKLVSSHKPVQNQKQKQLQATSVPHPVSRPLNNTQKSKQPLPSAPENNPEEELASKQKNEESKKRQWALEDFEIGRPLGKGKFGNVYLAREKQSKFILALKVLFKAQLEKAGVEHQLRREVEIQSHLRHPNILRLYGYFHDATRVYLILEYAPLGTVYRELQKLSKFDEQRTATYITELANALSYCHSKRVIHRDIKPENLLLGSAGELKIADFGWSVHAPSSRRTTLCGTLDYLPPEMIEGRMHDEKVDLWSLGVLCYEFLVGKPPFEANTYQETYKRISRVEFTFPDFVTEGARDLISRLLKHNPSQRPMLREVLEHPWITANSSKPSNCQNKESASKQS
Chain of Mast/stem cell growth factor receptor Kit (P10721 whole entry): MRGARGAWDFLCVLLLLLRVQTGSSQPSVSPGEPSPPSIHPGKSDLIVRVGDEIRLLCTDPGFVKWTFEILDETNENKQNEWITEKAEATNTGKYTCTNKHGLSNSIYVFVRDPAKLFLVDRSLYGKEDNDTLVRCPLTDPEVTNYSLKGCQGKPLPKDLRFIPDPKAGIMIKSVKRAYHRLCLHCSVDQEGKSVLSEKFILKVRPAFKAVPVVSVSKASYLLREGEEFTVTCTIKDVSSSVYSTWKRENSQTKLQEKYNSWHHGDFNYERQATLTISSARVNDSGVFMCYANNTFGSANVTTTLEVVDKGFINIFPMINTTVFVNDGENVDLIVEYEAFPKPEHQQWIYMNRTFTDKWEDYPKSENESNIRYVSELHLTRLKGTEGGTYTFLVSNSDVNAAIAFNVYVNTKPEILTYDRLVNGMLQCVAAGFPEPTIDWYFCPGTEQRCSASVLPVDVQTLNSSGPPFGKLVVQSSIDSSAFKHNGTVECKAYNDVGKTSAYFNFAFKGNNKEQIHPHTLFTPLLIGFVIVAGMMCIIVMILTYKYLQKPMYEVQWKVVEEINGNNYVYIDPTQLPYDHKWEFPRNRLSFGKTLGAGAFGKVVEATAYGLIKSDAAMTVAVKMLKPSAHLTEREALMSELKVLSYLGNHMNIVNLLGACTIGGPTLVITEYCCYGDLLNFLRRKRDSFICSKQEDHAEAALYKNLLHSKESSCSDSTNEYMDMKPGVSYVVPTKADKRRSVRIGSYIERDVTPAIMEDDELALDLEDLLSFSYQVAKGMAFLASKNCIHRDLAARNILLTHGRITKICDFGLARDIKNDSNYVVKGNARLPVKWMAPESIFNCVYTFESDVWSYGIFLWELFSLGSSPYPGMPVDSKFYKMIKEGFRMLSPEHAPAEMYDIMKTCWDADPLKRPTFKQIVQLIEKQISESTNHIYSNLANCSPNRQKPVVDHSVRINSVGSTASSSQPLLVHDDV
Chain of RAF proto-oncogene serine/threonine-protein kinase (P04049 whole entry): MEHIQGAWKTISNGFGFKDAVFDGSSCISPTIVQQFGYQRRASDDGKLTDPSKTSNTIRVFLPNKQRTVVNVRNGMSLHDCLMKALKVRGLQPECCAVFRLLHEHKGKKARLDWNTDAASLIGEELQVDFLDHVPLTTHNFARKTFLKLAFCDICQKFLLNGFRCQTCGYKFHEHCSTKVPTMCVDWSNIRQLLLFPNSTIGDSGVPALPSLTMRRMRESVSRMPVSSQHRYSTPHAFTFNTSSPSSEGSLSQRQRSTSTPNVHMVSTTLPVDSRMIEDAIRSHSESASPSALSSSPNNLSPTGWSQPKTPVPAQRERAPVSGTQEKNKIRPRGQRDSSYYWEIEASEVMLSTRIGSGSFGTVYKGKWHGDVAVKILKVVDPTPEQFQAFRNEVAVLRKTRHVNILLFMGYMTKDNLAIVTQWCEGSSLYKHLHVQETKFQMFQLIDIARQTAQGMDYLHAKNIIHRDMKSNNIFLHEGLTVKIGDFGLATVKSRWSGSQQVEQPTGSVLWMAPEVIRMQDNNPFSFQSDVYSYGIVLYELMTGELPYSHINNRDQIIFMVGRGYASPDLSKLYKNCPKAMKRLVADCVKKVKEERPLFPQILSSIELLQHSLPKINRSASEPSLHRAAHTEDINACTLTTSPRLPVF
Chain of Platelet-derived growth factor receptor alpha (P16234 whole entry): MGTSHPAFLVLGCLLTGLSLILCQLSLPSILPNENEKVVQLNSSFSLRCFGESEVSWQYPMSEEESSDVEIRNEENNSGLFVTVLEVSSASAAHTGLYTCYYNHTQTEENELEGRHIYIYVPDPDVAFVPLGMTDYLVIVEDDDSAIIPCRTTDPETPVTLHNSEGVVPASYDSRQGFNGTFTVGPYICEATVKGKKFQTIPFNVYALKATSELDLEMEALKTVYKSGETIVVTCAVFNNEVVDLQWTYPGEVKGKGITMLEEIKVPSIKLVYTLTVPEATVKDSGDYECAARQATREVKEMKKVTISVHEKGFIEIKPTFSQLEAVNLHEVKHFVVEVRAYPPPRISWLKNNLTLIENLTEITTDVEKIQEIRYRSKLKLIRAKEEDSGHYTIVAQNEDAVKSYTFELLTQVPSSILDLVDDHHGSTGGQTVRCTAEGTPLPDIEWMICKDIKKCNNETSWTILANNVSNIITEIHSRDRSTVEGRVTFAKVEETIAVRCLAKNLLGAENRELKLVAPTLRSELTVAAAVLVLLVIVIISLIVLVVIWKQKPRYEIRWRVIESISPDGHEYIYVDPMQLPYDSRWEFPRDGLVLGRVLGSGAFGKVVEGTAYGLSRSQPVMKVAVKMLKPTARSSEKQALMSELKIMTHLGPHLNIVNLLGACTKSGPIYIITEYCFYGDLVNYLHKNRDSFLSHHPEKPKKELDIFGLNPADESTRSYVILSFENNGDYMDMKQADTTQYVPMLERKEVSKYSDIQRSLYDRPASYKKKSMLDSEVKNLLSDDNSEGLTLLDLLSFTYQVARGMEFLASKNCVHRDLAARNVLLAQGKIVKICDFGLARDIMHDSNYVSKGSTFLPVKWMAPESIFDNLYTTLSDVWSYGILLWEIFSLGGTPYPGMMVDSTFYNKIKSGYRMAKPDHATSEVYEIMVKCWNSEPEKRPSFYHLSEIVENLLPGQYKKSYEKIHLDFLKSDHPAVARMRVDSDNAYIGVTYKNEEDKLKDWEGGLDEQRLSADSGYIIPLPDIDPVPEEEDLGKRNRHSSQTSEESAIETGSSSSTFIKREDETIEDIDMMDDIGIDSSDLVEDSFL

IC50 [8]: 0.01 µM
IC50 [10]: 6.8 µM
IC50 [11]: > 10 µM
IC50 [12]: 3.7 µM
IC50 [13]: 1.5 µM
IC50 [14]: > 10 µM
IC50 [15]: > 10 µM
Compound: Cc1ccc(NC(=O)Nc2nnc(Sc3ncnc4cc(OCCCN5CCOCC5)ccc34)s2)cc1
IC50 [1]: > 20 µM
IC50 [2]: 6.94 µM
IC50 [3]: > 20 µM
IC50 [4]: 11.2 µM
inhibition in vivo at 40 mg/kg [5]: 84%
Activity [6]: Non-toxic
Activity [7]: tde
IC50 [9]: > 10 µM
IC50 [16]: 12.7 µM
IC50 [17]: 3.05 µM

— ChEMBL document CHEMBL2046280, “Discovery of the novel potent and selective FLT3 inhibitor 1-{5-[7-(3- morpholinopropoxy)quinazolin-4-ylthio]-[1,3,4]thiadiazol-2-yl}-3-p-tolylurea and its anti-acute myeloid leukemia (AML) activities in vitro and in vivo” (J Med Chem, 2012)
